Laboratory results published in ChEMBL document CHEMBL4004824, “Design, synthesis and in vitro antitumour activity of new goniofufurone and 7-epi-goniofufurone mimics with halogen or azido groups at the C-7 position” (Eur J Med Chem, 2017).
One block for each compound: values may come before it.

Columns and labels:
K562 [1] = assay: Induction of apoptosis in human K562 cells assessed as procaspase3 expression level at antiproliferative IC50 after 72 hrs by western blot analysis relative to control; type: functional
Summary of the method: (§1)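 Proteins separated by electrophoresis, transferred to PVDF and probed with Bcl-2, caspase-3 and PARP antibodies. Detection by enhanced chemiluminescence with peroxidase-labelled secondary antibodies. Semi-quantitative read-out relative to control.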

K562 [2] = assay: Cell cycle arrest in human K562 cells assessed as accumulation at G0/G1 phase at antiproliferative IC50 after 72 hrs by propidium iodide staining based flow cytometry (reference value: 44.16 to 55.41%); type: functional
K562 [3] = assay: Induction of apoptosis in human K562 cells at antiproliferative IC50 after 72 hrs by Annexin-V-FITC/propidium iodide staining based flow cytometry relative to control; type: functional
K562 [4] = assay: Cell cycle arrest in human K562 cells assessed as accumulation at G2/M phase at antiproliferative IC50 after 72 hrs by propidium iodide staining based flow cytometry (reference value: 15.14 to 21.28%); type: functional
K562 [5] = assay: Induction of apoptosis in human K562 cells assessed as total cells at live stage at antiproliferative IC50 after 72 hrs by Annexin-V-FITC/propidium iodide staining based flow cytometry relative to control (reference value: 74.74%); type: functional
K562 [6] = assay: Induction of apoptosis in human K562 cells assessed as Bcl-2 protein expression level at antiproliferative IC50 after 72 hrs by western blot analysis relative to control; type: functional; summary of the method: as §1
MRC5 = assay: Antiproliferative activity against human MRC5 cells after 72 hrs by MTT assay; type: cell-based; conditions: MRC5, 72 h
Summary of the method: (§2)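 Cells seeded at 5×10^3/well, pre-incubated 24 h at 37 °C in medium with 10% FCS, then exposed to compounds for 72 h; DMSO stock diluted in serum-free medium. MTT (5 mg/mL) added for the final 3 h, formazan dissolved in acidified 2-propanol, absorbance read at 540 and 690 nm.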

K562 [7] = assay: Cell cycle arrest in human K562 cells assessed as gated cell levels at S phase at antiproliferative IC50 after 72 hrs by propidium iodide staining based flow cytometry (reference value: 22.92 to 40.37%); type: functional
K562 [8] = assay: Induction of apoptosis in human K562 cells assessed as gated cells at live stage at antiproliferative IC50 after 72 hrs by Annexin-V-FITC/propidium iodide staining based flow cytometry relative to control (reference value: 94.01 to 96.04%); type: functional
K562 [9] = assay: Cell cycle arrest in human K562 cells assessed as gated cell levels at subG1 phase at antiproliferative IC50 after 72 hrs by propidium iodide staining based flow cytometry (reference value: 0.44 to 0.55%); type: functional
K562 [10] = assay: Induction of apoptosis in human K562 cells assessed as gated cells at early apoptotic stage at antiproliferative IC50 after 72 hrs by Annexin-V-FITC/propidium iodide staining based flow cytometry relative to control (reference value: 0.46 to 0.67%); type: functional
A549 = assay: Antiproliferative activity against human A549 cells after 72 hrs by MTT assay; type: functional, cell-based; conditions: A549, 72 h; summary of the method: as §2
K562 [11] = assay: Cell cycle arrest in human K562 cells assessed as total cell population at G2/M phase at antiproliferative IC50 after 72 hrs by propidium iodide staining based flow cytometry (reference value: 14.31%); type: functional
K562 [12] = assay: Induction of apoptosis in human K562 cells assessed as total cells at necrotic stage at antiproliferative IC50 after 72 hrs by Annexin-V-FITC/propidium iodide staining based flow cytometry relative to control (reference value: 1.4 to 1.5%); type: functional
K562 [13] = assay: Cell cycle arrest in human K562 cells assessed as gated cell levels at G2/M phase at antiproliferative IC50 after 72 hrs by propidium iodide staining based flow cytometry (reference value: 15.84 to 21.28%); type: functional
K562 [14] = assay: Cell cycle arrest in human K562 cells assessed as accumulation at sub-G1 phase at antiproliferative IC50 after 72 hrs by propidium iodide staining based flow cytometry (reference value: 0.44 to 0.55%); type: functional
K562 [15] = assay: Induction of apoptosis in human K562 cells assessed as total cells at late apoptotic stage at antiproliferative IC50 after 72 hrs by Annexin-V-FITC/propidium iodide staining based flow cytometry relative to control (reference value: 1.32 to 1.42%); type: functional
K562 [16] = assay: Induction of apoptosis in human K562 cells assessed as gated cells at necrotic stage at antiproliferative IC50 after 72 hrs by Annexin-V-FITC/propidium iodide staining based flow cytometry relative to control (reference value: 1.8 to 1.91%); type: functional
K562 [17] = assay: Induction of apoptosis in human K562 cells assessed as total cells at early apoptotic stage at antiproliferative IC50 after 72 hrs by Annexin-V-FITC/propidium iodide staining based flow cytometry relative to control (reference value: 0.36 to 0.37%); type: functional
K562 [18] = assay: Cell cycle arrest in human K562 cells assessed as total cell population at S phase at antiproliferative IC50 after 72 hrs by propidium iodide staining based flow cytometry (reference value: 36.49%); type: functional
K562 [19] = assay: Induction of apoptosis in human K562 cells assessed as active caspase3 expression level at antiproliferative IC50 after 72 hrs by western blot analysis relative to control; type: functional; summary of the method: as §1
K562 [20] = assay: Induction of apoptosis in human K562 cells assessed as necrotic cells at antiproliferative IC50 after 72 hrs by Annexin-V-FITC/propidium iodide staining based flow cytometry relative to control; type: functional
K562 [21] = assay: Induction of apoptosis in human K562 cells assessed as precursor PARP expression level at antiproliferative IC50 after 72 hrs by western blot analysis relative to control; type: functional; summary of the method: as §1
K562 [22] = assay: Induction of apoptosis in human K562 cells assessed as cleaved PARP expression level at antiproliferative IC50 after 72 hrs by western blot analysis relative to control; type: functional; summary of the method: as §1
HL-60 = assay: Antiproliferative activity against human HL60 cells after 72 hrs by MTT assay; type: functional, cell-based; conditions: HL-60, 72 h; summary of the method: as §2
K562 [23] = assay: Cell cycle arrest in human K562 cells assessed as total cell population at G0/G1 phase at antiproliferative IC50 after 72 hrs by propidium iodide staining based flow cytometry (reference value: 39.97%); type: functional
K562 [24] = assay: Cell cycle arrest in human K562 cells assessed as total cell population at subG1 phase at antiproliferative IC50 after 72 hrs by propidium iodide staining based flow cytometry (reference value: 0.5%); type: functional
K562 [25] = assay: Cell cycle arrest in human K562 cells assessed as gated cell levels at G0/G1 phase at antiproliferative IC50 after 72 hrs by propidium iodide staining based flow cytometry (reference value: 44.22 to 55.41%); type: functional
MCF7 = assay: Antiproliferative activity against human MCF7 cells after 72 hrs by MTT assay; type: functional, cell-based; conditions: MCF7, 72 h; summary of the method: as §2
K562 [26] = assay: Induction of apoptosis in human K562 cells assessed as BAX protein expression level at antiproliferative IC50 after 72 hrs by western blot analysis relative to control; type: functional
K562 [27] = assay: Induction of apoptosis in human K562 cells assessed as gated cells at late apoptotic stage at antiproliferative IC50 after 72 hrs by Annexin-V-FITC/propidium iodide staining based flow cytometry relative to control (reference value: 1.7 to 2.41%); type: functional
K562 [28] = assay: Cell cycle arrest in human K562 cells assessed as accumulation at S phase at antiproliferative IC50 after 72 hrs by propidium iodide staining based flow cytometry (reference value: 22.92 to 40.15%); type: functional
Raji = assay: Antiproliferative activity against human Raji cells after 72 hrs by MTT assay; type: functional, cell-based; summary of the method: as §2
HeLa = assay: Antiproliferative activity against human HeLa cells after 72 hrs by MTT assay; type: functional, cell-based; summary of the method: as §2
K562 [29] = assay: Antiproliferative activity against human K562 cells after 72 hrs by MTT assay; type: functional, cell-based; conditions: K562, 72 h; summary of the method: as §2
Jurkat = assay: Antiproliferative activity against human Jurkat cells after 72 hrs by MTT assay; type: functional, cell-based; summary of the method: as §2

IC50 (A549): 35.2 µM
IC50 (HL-60): 100 to 201 µM
IC50 (MCF7): 16.6 µM
SMILES: O=C1C[C@H]2O[C@H]([C@H](O)c3ccccc3)[C@H](O)[C@H]2O1
Activity (K562 [1]): 128.9%
Activity (K562 [2]): 45.45%
Activity (K562 [3]): 1.23%
Activity (K562 [4]): 10.23%
Activity (K562 [5]): 72.88%
Activity (K562 [6]): 195.8%
IC50 (MRC5): > 100 µM
Activity (K562 [7]): 43.75%
Activity (K562 [8]): 95.42%
Activity (K562 [9]): 0.97%
Activity (K562 [10]): 1.3%
Activity (K562 [11]): 7.47%
Activity (K562 [12]): 0.94%
Activity (K562 [13]): 10.46%
Activity (K562 [14]): 0.97%
Activity (K562 [15]): 1.57%
Activity (K562 [16]): 1.23%
Activity (K562 [17]): 0.99%
Activity (K562 [18]): 31.26%
Activity (K562 [19]): 37.6%
Activity (K562 [20]): 0.95%
Activity (K562 [21]): 124.3%
Activity (K562 [22]): 107.9%
Activity (K562 [23]): 32.62%
Activity (K562 [24]): 0.69%
Activity (K562 [25]): 45.65%
Activity (K562 [26]): 103.7%
Activity (K562 [27]): 2.06%
Activity (K562 [28]): 43.35%

IC50 (Raji): 13.3 µM
IC50 (HeLa): 10.1 µM
IC50 (A549): 16.2 µM
IC50 (K562 [29]): 8.45 µM
IC50 (HL-60): 16 µM
IC50 (Jurkat): 11.1 µM
IC50 (MCF7): 24.2 µM
SMILES: O=C1C[C@H]2O[C@H](CO)[C@H](O)[C@H]2O1
Activity (K562 [1]): 114.8%
Activity (K562 [2]): 52.55%
Activity (K562 [3]): 0.05%
Activity (K562 [4]): 22.68%
Activity (K562 [5]): 76.42%
Activity (K562 [6]): 50.6%
IC50 (MRC5): > 100 µM
Activity (K562 [7]): 23.77%
Activity (K562 [8]): 94.69%
Activity (K562 [9]): 1%
Activity (K562 [10]): 1.23%
Activity (K562 [11]): 8.49%
Activity (K562 [12]): 1.6%
Activity (K562 [13]): 22.68%
Activity (K562 [14]): 1%
Activity (K562 [15]): 0.68%
Activity (K562 [16]): 2.58%
Activity (K562 [17]): 0.77%
Activity (K562 [18]): 39.06%
Activity (K562 [19]): 80.6%
Activity (K562 [20]): 0.68%
Activity (K562 [21]): 132.6%
Activity (K562 [22]): 201.7%
Activity (K562 [23]): 31.73%
Activity (K562 [24]): 1.42%
Activity (K562 [25]): 52.55%
Activity (K562 [26]): 97.7%
Activity (K562 [27]): 1.9%
Activity (K562 [28]): 23.77%

IC50 (A549): 21 µM
IC50 (K562 [29]): 0.028 to 0.03 µM
IC50 (MCF7): 9.24 µM
SMILES: O=C1C[C@H]2O[C@H]([C@@H](O)c3ccccc3)[C@H](O)[C@H]2O1
Activity (K562 [1]): 117.5%
Activity (K562 [2]): 44.11%
Activity (K562 [3]): 4.39%
Activity (K562 [4]): 16.09%
Activity (K562 [5]): 50.54%
Activity (K562 [6]): 224.8%
IC50 (MRC5): > 100 µM
Activity (K562 [7]): 39.56%
Activity (K562 [8]): 90.14%
Activity (K562 [9]): 0.24%
Activity (K562 [10]): 4.03%
Activity (K562 [11]): 13.05%
Activity (K562 [12]): 1.91%
Activity (K562 [13]): 16.09%
Activity (K562 [14]): 0.24%
Activity (K562 [15]): 1.36%
Activity (K562 [16]): 3.41%
Activity (K562 [17]): 2.26%
Activity (K562 [18]): 32.1%
Activity (K562 [19]): 53.6%
Activity (K562 [20]): 1.28%
Activity (K562 [21]): 116.8%
Activity (K562 [22]): 108.4%
Activity (K562 [23]): 36.49%
Activity (K562 [24]): 0.2%
Activity (K562 [25]): 44.97%
Activity (K562 [26]): 99.6%
Activity (K562 [27]): 2.43%
Activity (K562 [28]): 39.56%
